In ChEMBL document CHEMBL1137674, “Synthesis and antibacterial evaluation of novel 4-alkyl substituted phenyl beta-aldehyde ketone derivatives” (2009):
In brackets after ≈: the same amount, converted by molar mass.

Legend:
Type in all cases: functional
Pseudomonas aeruginosa = experiment: Antimicrobial activity against Pseudomonas aeruginosa ATCC 27853 after 16 to 18 hrs by agar dilution method
In short: (§1)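 Agar dilution following NCCLS/CLSI, with twofold serial dilutions of the compounds and reference drugs in Mueller-Hinton agar. Inocula were overnight cultures (16-18 h, 37 °C) adjusted to 0.5 McFarland. Compounds were dissolved in DMSO, which served as the control. MIC was taken as the lowest concentration preventing viable growth after 16-18 h incubation.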

Staphylococcus aureus [1] = experiment: Antimicrobial activity against Staphylococcus aureus ATCC 25923 after 16 to 18 hrs by agar dilution method; in short: as §1
Escherichia coli = experiment: Antimicrobial activity against Escherichia coli ATCC 25922 after 16 to 18 hrs by agar dilution method; in short: as §1
Staphylococcus aureus [2] = experiment: Antimicrobial activity against methicillin-resistant Staphylococcus aureus isolate 4 after 16 to 18 hrs by agar dilution method
In short: (§2)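 Agar dilution MIC on Mueller-Hinton agar with the test agents mixed into the medium. MIC was read as the lowest concentration preventing viable growth after 16–18 h incubation.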

Staphylococcus aureus [3] = experiment: Antimicrobial activity against methicillin-resistant Staphylococcus aureus isolate 5 after 16 to 18 hrs by agar dilution method; in short: as §2
Staphylococcus aureus [4] = experiment: Antimicrobial activity against methicillin-resistant Staphylococcus aureus isolate 3 after 16 to 18 hrs by agar dilution method; in short: as §2
Staphylococcus aureus [5] = experiment: Antimicrobial activity against methicillin-resistant Staphylococcus aureus isolate 1 after 16 to 18 hrs by agar dilution method; in short: as §2
Staphylococcus aureus [6] = experiment: Antimicrobial activity against methicillin-resistant Staphylococcus aureus isolate 2 after 16 to 18 hrs by agar dilution method; in short: as §2
Staphylococcus aureus [7] = experiment: Antimicrobial activity against Staphylococcus aureus isolate 6 after 16 to 18 hrs by agar dilution method
Staphylococcus aureus [8] = experiment: Antimicrobial activity against Staphylococcus aureus isolate 3 after 16 to 18 hrs by agar dilution method
Staphylococcus aureus [9] = experiment: Antimicrobial activity against Staphylococcus aureus isolate 7 after 16 to 18 hrs by agar dilution method; in short: as §2
Staphylococcus aureus [10] = experiment: Antimicrobial activity against Staphylococcus aureus isolate 8 after 16 to 18 hrs by agar dilution method; in short: as §2
Staphylococcus aureus [11] = experiment: Antimicrobial activity against Staphylococcus aureus isolate 4 after 16 to 18 hrs by agar dilution method
Staphylococcus aureus [12] = experiment: Antimicrobial activity against Staphylococcus aureus isolate 9 after 16 to 18 hrs by agar dilution method
Staphylococcus aureus [13] = experiment: Antimicrobial activity against Staphylococcus aureus isolate 1 after 16 to 18 hrs by agar dilution method
Staphylococcus aureus [14] = experiment: Antimicrobial activity against Staphylococcus aureus isolate 10 after 16 to 18 hrs by agar dilution method
Staphylococcus aureus [15] = experiment: Antimicrobial activity against Staphylococcus aureus isolate 5 after 16 to 18 hrs by agar dilution method
Staphylococcus aureus [16] = experiment: Antimicrobial activity against Staphylococcus aureus isolate 2 after 16 to 18 hrs by agar dilution method; in short: as §2

Structure (SMILES) | MIC (Pseudomonas aeruginosa) [µg/mL] | MIC (Staphylococcus aureus [1]) [µg/mL] | MIC (Escherichia coli) [µg/mL] | other results
CO/N=C/CC(=O)c1ccccc1 | > 64 | 64 (≈ 361 µM) | > 64 | 
CCO/N=C/CC(=O)c1ccc(CC)cc1 | > 64 | 4 (≈ 18.2 µM) | > 64 | 
CCO/N=C/CC(=O)c1ccc(C)cc1 | 64 (≈ 312 µM) | 4 (≈ 19.5 µM) | 64 (≈ 312 µM) | 
CO/N=C/CC(=O)c1ccc(C(C)C)cc1 | > 64 | 2 (≈ 9.12 µM) | > 64 | MIC (Staphylococcus aureus [2]): 8 µg/mL (≈ 36.5 µM); MIC (Staphylococcus aureus [3]): 4 µg/mL (≈ 18.2 µM); MIC (Staphylococcus aureus [4]): 8 µg/mL (≈ 36.5 µM); MIC (Staphylococcus aureus [5]): 8 µg/mL (≈ 36.5 µM); MIC (Staphylococcus aureus [6]): 8 µg/mL (≈ 36.5 µM)
C[C@H]1COc2c(N3CCN(C)CC3)c(F)cc3c(=O)c(C(=O)O)cn1c23.C[C@H]1COc2c(N3CCN(C)CC3)c(F)cc3c(=O)c(C(=O)O)cn1c23.O [LEVOFLOXACIN] | 0.5 | 0.25 | 0.025 | MIC (Staphylococcus aureus [7]): 0.5 µg/mL; MIC (Staphylococcus aureus [8]): 0.25 µg/mL; MIC (Staphylococcus aureus [9]): 0.25 µg/mL; MIC (Staphylococcus aureus [2]): 16 µg/mL; MIC (Staphylococcus aureus [3]): 16 µg/mL; MIC (Staphylococcus aureus [10]): 0.25 µg/mL; MIC (Staphylococcus aureus [11]): 0.25 µg/mL; MIC (Staphylococcus aureus [12]): 0.25 µg/mL; MIC (Staphylococcus aureus [13]): 0.25 µg/mL; MIC (Staphylococcus aureus [14]): 0.5 µg/mL; MIC (Staphylococcus aureus [15]): 0.125 µg/mL; MIC (Staphylococcus aureus [16]): 0.5 µg/mL; MIC (Staphylococcus aureus [4]): 16 µg/mL; MIC (Staphylococcus aureus [5]): 8 µg/mL; MIC (Staphylococcus aureus [6]): 8 µg/mL
CO/N=C/CC(=O)c1ccc(C)cc1 | 64 (≈ 335 µM) | 4 (≈ 20.9 µM) | 64 (≈ 335 µM) | MIC (Staphylococcus aureus [2]): 8 µg/mL (≈ 41.8 µM); MIC (Staphylococcus aureus [3]): 8 µg/mL (≈ 41.8 µM); MIC (Staphylococcus aureus [4]): 8 µg/mL (≈ 41.8 µM); MIC (Staphylococcus aureus [5]): 8 µg/mL (≈ 41.8 µM); MIC (Staphylococcus aureus [6]): 8 µg/mL (≈ 41.8 µM)
CCCCCCCCCC(=O)CC(O)S(=O)(=O)[O-].[Na+] (configuration not stated) [SODIUM HOUTTUYFONATE] |  |  |  | MIC (Staphylococcus aureus [7]): 64 µg/mL; MIC (Staphylococcus aureus [8]): 64 µg/mL; MIC (Staphylococcus aureus [9]): 64 µg/mL; MIC (Staphylococcus aureus [10]): 64 µg/mL; MIC (Staphylococcus aureus [11]): 64 µg/mL; MIC (Staphylococcus aureus [12]): 64 µg/mL; MIC (Staphylococcus aureus [13]): 64 µg/mL; MIC (Staphylococcus aureus [14]): 32 µg/mL; MIC (Staphylococcus aureus [15]): 32 µg/mL; MIC (Staphylococcus aureus [16]): 64 µg/mL
CC[C@H]1OC(=O)[C@H](C)[C@@H](O[C@H]2C[C@@](C)(OC)[C@@H](O)[C@H](C)O2)[C@H](C)[C@@H](O[C@@H]2O[C@H](C)C[C@H](N(C)C)[C@H]2O)[C@](C)(OC)C[C@@H](C)C(=O)[C@H](C)[C@@H](O)[C@]1(C)O [CLARITHROMYCIN] | > 64 | 0.12 (≈ 0.16 µM) | 32 (≈ 42.8 µM) | 
CCCCCc1ccc(C(=O)C/C=N/OCC)cc1 | > 64 | 4 (≈ 15.3 µM) | > 64 | 
CCCCCCCCCC(=O)CC=O [HOUTTUYNIN] |  | 32 (≈ 161 µM) |  | MIC (Staphylococcus aureus [2]): 16 µg/mL (≈ 80.7 µM); MIC (Staphylococcus aureus [3]): 16 µg/mL (≈ 80.7 µM); MIC (Staphylococcus aureus [4]): 16 µg/mL (≈ 80.7 µM); MIC (Staphylococcus aureus [5]): 16 µg/mL (≈ 80.7 µM); MIC (Staphylococcus aureus [6]): 16 µg/mL (≈ 80.7 µM)
Cc1ccc(C(=O)C/C=N/NC(N)=O)cc1 | > 64 | > 64 | > 64 | 
Cc1ccc(C(=O)CC=O)cc1 | > 64 | > 64 | > 64 | 
CCCCCc1ccc(C(=O)C/C=N/OC)cc1 | 64 (≈ 259 µM) | 4 (≈ 16.2 µM) | 64 (≈ 259 µM) | 
CCO/N=C/CC(=O)c1ccc(C(C)C)cc1 | > 64 | 1 (≈ 4.29 µM) | > 64 | MIC (Staphylococcus aureus [7]): 4 µg/mL (≈ 17.1 µM); MIC (Staphylococcus aureus [8]): 4 µg/mL (≈ 17.1 µM); MIC (Staphylococcus aureus [9]): 8 µg/mL (≈ 34.3 µM); MIC (Staphylococcus aureus [2]): 16 µg/mL (≈ 68.6 µM); MIC (Staphylococcus aureus [3]): 8 µg/mL (≈ 34.3 µM); MIC (Staphylococcus aureus [10]): 8 µg/mL (≈ 34.3 µM); MIC (Staphylococcus aureus [11]): 2 µg/mL (≈ 8.57 µM); MIC (Staphylococcus aureus [12]): 4 µg/mL (≈ 17.1 µM); MIC (Staphylococcus aureus [13]): 4 µg/mL (≈ 17.1 µM); MIC (Staphylococcus aureus [14]): 4 µg/mL (≈ 17.1 µM); MIC (Staphylococcus aureus [15]): 1 µg/mL (≈ 4.29 µM); MIC (Staphylococcus aureus [16]): 16 µg/mL (≈ 68.6 µM); MIC (Staphylococcus aureus [4]): 8 µg/mL (≈ 34.3 µM); MIC (Staphylococcus aureus [5]): 16 µg/mL (≈ 68.6 µM); MIC (Staphylococcus aureus [6]): 8 µg/mL (≈ 34.3 µM)

More lines, main results first:

MIC (Pseudomonas aeruginosa) [µg/mL] | MIC (Staphylococcus aureus [1]) [µg/mL] | MIC (Escherichia coli) [µg/mL] | Structure (SMILES) | other results
> 64 | > 64 | > 64 | O=CCC(=O)c1ccccc1 | 
> 64 | > 64 | > 64 | CC(C)c1ccc(C(=O)CC(O)S(=O)(=O)[O-])cc1.[Na+] (configuration not stated) | 
> 64 | 32 (≈ 137 µM) | > 64 | CCc1ccc(/C(C/C=N/OC)=N\OC)cc1 | 
> 64 | 32 (≈ 122 µM) | > 64 | CCO/N=C(/C/C=N/OCC)c1ccc(CC)cc1 | 
> 64 | 64 (≈ 361 µM) | > 64 | Cc1ccc(C(=O)C/C=N/O)cc1 | 
> 64 | 4 (≈ 19.5 µM) | > 64 | CCc1ccc(C(=O)C/C=N/OC)cc1 | 
> 64 | > 64 | > 64 | NC(=S)N/N=C/CC(=O)c1ccccc1 | 
> 64 | > 64 | > 64 | NC(=O)N/N=C/CC(=O)c1ccccc1 | 
> 64 | 64 (≈ 210 µM) | > 64 | CCCCCc1ccc(/C(C/C=N/OCC)=N\OCC)cc1 | 
> 64 | > 64 | > 64 | CCCCCc1ccc(C(=O)CC(O)S(=O)(=O)[O-])cc1.[Na+] (configuration not stated) | 
> 64 | > 64 | > 64 | Cc1ccc(C(=O)C/C=N/NC(N)=S)cc1 | 
> 64 | 32 (≈ 116 µM) | > 64 | CCO/N=C(/C/C=N/OCC)c1ccc(C(C)C)cc1 | 
> 64 | 32 (≈ 129 µM) | > 64 | CO/N=C(/C/C=N/OC)c1ccc(C(C)C)cc1 | 
> 64 | 64 (≈ 392 µM) | > 64 | O=C(C/C=N/O)c1ccccc1 | 
> 64 | 64 (≈ 232 µM) | > 64 | CCCCCc1ccc(/C(C/C=N/OC)=N\OC)cc1 | 
